In publication PMC8923172 (Antimicrobial Agents and Chemotherapy, 2022):
Marks after values point to notes of the source that are not given here. Residues, ends and D or L forms follow the SMILES beside them.

Assay: Serum biochemistry of cynomolgus monkeys at the end of treatment
Type: in vivo
Settings: median (IQR)
Outline: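 GLP 10-day study in male and female cynomolgus monkeys (n = 3-5/sex/group) dosed once daily with 0 (placebo), 5, 10 or 15 mg/kg test compound by i.v. infusion over 60 ± 5 min. Hematology, serum chemistry and coagulation were taken at end of treatment and reported as median (IQR). Dose groups were compared by Kruskal-Wallis with Dunn's multiple comparison test.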

Structure (SMILES): CC[C@H](C)[C@@H]1NC(=O)[C@@H]2CSSC[C@H](NC(=O)[C@H](CCCNC(=N)N)NC(=O)[C@@H]3CSSC[C@H](NC1=O)C(=O)N[C@@H]([C@@H](C)O)C(=O)N[C@@H](CCCNC(=N)N)C(=O)NCC(=O)N[C@@H](Cc1ccccc1)C(=O)N3)C(=O)N[C@@H](CC(C)C)C(=O)N[C@H]1CSSC[C@H](NC(=O)[C@H](C(C)C)NC(=O)CNC(=O)[C@H](CCCNC(=N)N)NC(=O)[C@H](CCCNC(=N)N)NC1=O)C(=O)N[C@@H](CCCNC(=N)N)C(=O)N2 [RTD-1, Rhesus theta (θ) defensin-1] (HELM PEPTIDE1{G.F.C.R.C.L.C.R.R.G.V.C.R.C.I.C.T.R}$PEPTIDE1,PEPTIDE1,3:R3-16:R3|PEPTIDE1,PEPTIDE1,5:R3-14:R3|PEPTIDE1,PEPTIDE1,7:R3-12:R3|PEPTIDE1,PEPTIDE1,1:R1-18:R2$$$V2.0)
- Glucose (female, 10 mg/kg/day): 59.0 (6.5) mg/dL
- Phos (female, 10 mg/kg/day): 5.3 (0.6) mg/dL
- Potassium (female, 10 mg/kg/day): 5.1 (0.9) mmol/L
- Sodium (female, 10 mg/kg/day): 146.0 (3.0) mmol/L
- T-Bil (female, 10 mg/kg/day): 0.2 (0.1) mg/dL
- TP (female, 10 mg/kg/day): 7.0 (0.3) g/dL
- Triglycerides (female, 10 mg/kg/day): 49.0 (1.5) mg/dL
- Urea N (female, 10 mg/kg/day): 16.0 (4.5) mg/dL
- A/G (female, 15 mg/kg/day): 1.5 (0.0)
- ALP (female, 15 mg/kg/day): 943.0 (411.0) U/L
- ALT (female, 15 mg/kg/day): 92.0 (36.0) U/L
- AST (female, 15 mg/kg/day): 95.0 (45.0) U/L
- Albumin (female, 15 mg/kg/day): 4.3 (0.6) g/dL
- CK (female, 15 mg/kg/day): 891.0 (603.0) U/L
- Calcium (female, 15 mg/kg/day): 10.2 (0.4) mg/dL
- Chloride (female, 15 mg/kg/day): 111.0 (1.0) mmol/L
- Cholesterol (female, 15 mg/kg/day): 94.0 (13.0) mg/dL
- Creatinine (female, 15 mg/kg/day): 0.7 (0.1) mg/dL
- GGT (female, 15 mg/kg/day): 99.0 (37.0) U/L
- Globulin (female, 15 mg/kg/day): 2.8 (0.1) g/dL
- Glucose (female, 15 mg/kg/day): 78.0 (18.0)^c mg/dL
- Phos (female, 15 mg/kg/day): 5.3 (0.3)^c mg/dL
- Potassium (female, 15 mg/kg/day): 6.0 (1.0) mmol/L
- Sodium (female, 15 mg/kg/day): 146.0 (4.0) mmol/L
- T-Bil (female, 15 mg/kg/day): 0.2 (0.2) mg/dL
- TP (female, 15 mg/kg/day): 7.1 (0.8) g/dL
- Triglycerides (female, 15 mg/kg/day): 56.0 (11.0) mg/dL
- Urea N (female, 15 mg/kg/day): 18.0 (1.0) mg/dL
- A/G (male, 5 mg/kg/day): 1.8 (0.1)
- ALP (male, 5 mg/kg/day): 802.0 (253.0) U/L
- ALT (male, 5 mg/kg/day): 172.0 (125.0) U/L
- AST (male, 5 mg/kg/day): 122.0 (190.0) U/L
- Albumin (male, 5 mg/kg/day): 4.8 (0.2) g/dL
- CK (male, 5 mg/kg/day): 888.0 (13,478.0) U/L
- Calcium (male, 5 mg/kg/day): 9.8 (0.5) mg/dL
- Chloride (male, 5 mg/kg/day): 110.0 (2.0) mmol/L
- Cholesterol (male, 5 mg/kg/day): 110.0 (15.5) mg/dL
- Creatinine (male, 5 mg/kg/day): 0.8 (0.2) mg/dL
- GGT (male, 5 mg/kg/day): 137.0 (31.5) U/L
- Globulin (male, 5 mg/kg/day): 2.7 (0.1) g/dL
- Glucose (male, 5 mg/kg/day): 111.0 (26.5) mg/dL
- Phos (male, 5 mg/kg/day): 5.5 (1.7) mg/dL
- Potassium (male, 5 mg/kg/day): 6.0 (1.4) mmol/L
- Sodium (male, 5 mg/kg/day): 147.0 (4.0) mmol/L
- T-Bil (male, 5 mg/kg/day): 0.3 (0.1) mg/dL
- TP (male, 5 mg/kg/day): 7.5 (0.2) g/dL
- Triglycerides (male, 5 mg/kg/day): 46.0 (18.5) mg/dL
- Urea N (male, 5 mg/kg/day): 15.0 (3.5) mg/dL
- A/G (male, 10 mg/kg/day): 1.7 (0.2)
- ALP (male, 10 mg/kg/day): 753.0 (3.5) U/L
- ALT (male, 10 mg/kg/day): 105.0 (26.5) U/L
- AST (male, 10 mg/kg/day): 105.0 (43.5) U/L
- Albumin (male, 10 mg/kg/day): 4.7 (0.2) g/dL
- CK (male, 10 mg/kg/day): 515.0 (2,756.5) U/L
- Calcium (male, 10 mg/kg/day): 10.5 (0.4) mg/dL
- Chloride (male, 10 mg/kg/day): 110.0 (1.5) mmol/L
- Cholesterol (male, 10 mg/kg/day): 99.0 (16.5) mg/dL
- Creatinine (male, 10 mg/kg/day): 0.6 (0.1) mg/dL
- GGT (male, 10 mg/kg/day): 119.0 (32.5) U/L
- Globulin (male, 10 mg/kg/day): 2.9 (0.4) g/dL
- Glucose (male, 10 mg/kg/day): 71.0 (23.0) mg/dL
- Phos (male, 10 mg/kg/day): 5.4 (0.8) mg/dL
- Potassium (male, 10 mg/kg/day): 5.9 (0.9) mmol/L
- Sodium (male, 10 mg/kg/day): 150.0 (3.0) mmol/L
- T-Bil (male, 10 mg/kg/day): 0.3 (0.0) mg/dL
- TP (male, 10 mg/kg/day): 7.5 (0.5) g/dL
- Triglycerides (male, 10 mg/kg/day): 32.0 (6.0) mg/dL
- Urea N (male, 10 mg/kg/day): 20.0 (3.5) mg/dL
- A/G (male, 15 mg/kg/day): 1.6 (0.2)
- ALP (male, 15 mg/kg/day): 957.0 (638.0) U/L
- ALT (male, 15 mg/kg/day): 88.0 (17.0) U/L
- AST (male, 15 mg/kg/day): 103.0 (40.0) U/L
- Albumin (male, 15 mg/kg/day): 4.4 (0.2) g/dL
- CK (male, 15 mg/kg/day): 518.0 (1,392.0) U/L
- Calcium (male, 15 mg/kg/day): 10.1 (0.3) mg/dL
- Chloride (male, 15 mg/kg/day): 112.0 (1.0) mmol/L
- Cholesterol (male, 15 mg/kg/day): 105.0 (50.0) mg/dL
- Creatinine (male, 15 mg/kg/day): 0.6 (0.1) mg/dL
- GGT (male, 15 mg/kg/day): 101.0 (6.0) U/L
- Globulin (male, 15 mg/kg/day): 2.9 (0.5) g/dL
- Glucose (male, 15 mg/kg/day): 67.0 (5.0) mg/dL
- Phos (male, 15 mg/kg/day): 5.2 (0.6) mg/dL
- Potassium (male, 15 mg/kg/day): 5.8 (0.6) mmol/L
- Sodium (male, 15 mg/kg/day): 149.0 (2.0) mmol/L
- T-Bil (male, 15 mg/kg/day): 0.2 (0.2) mg/dL
- TP (male, 15 mg/kg/day): 7.5 (0.8) g/dL
- Triglycerides (male, 15 mg/kg/day): 78.0 (52.0) mg/dL
- Urea N (male, 15 mg/kg/day): 15.0 (2.0) mg/dL
